Screening data from PubChem BioAssay.
CSN inh – blocks human CSN-mediated cullin deneddylation; Purified CSN, SCF-Nedd8-OG deneddylation, fluorescence polarization; inhibition, % at 12.5 µM; Q92905; actives 0.38% (n = 360,000);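 active means pattern-corrected inhibition above about 35%, with an unprinted fluorescence ratio check between 0.5 and 1.5, limit read from the data, passing the limit was not always enough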;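 further: 0% = enzyme with substrate and 100% = substrate without enzyme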
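test system = HEK293T-derived human Csn5 enzyme | amount = 0.24 nM Csn5 enzyme, final concentration | medium = Tris/NaCl/DTT buffer, pH 7.5 | schedule = 90 min reaction at room temperature | signal = FP | evaluation = inhibition of Csn5 cleavage, % | compound dosing = single dose of 12.5 µM compound with 0.25% DMSO | probe or stimulus = 10 nM SCFSkp2-Nedd8OG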
ATG4B inh – inhibitors of human ATG4B cysteine protease | Q9Y4P1 | ATG4B cleavage of LC3-PLA2, NBD-HPC fluorescence, 1 h | inhibition, % at 8.33 µM | actives 0.51% (n = 340,000)
HNF4A DNA FP – change in binding of human HNF4 alpha to DNA; HNF4a-FITC DNA binding, fluorescence polarization, 1 h; AID 1224865; actives 0.3% (n = 360,000); activity change, % at 10 µM; in the data active means activity change above about 30%, passing the limit was not always enough
Rpn11 block – Rpn11 (human) deubiquitinase inhibition | O00487 | human 26S proteasome, Ub4-pepOG fluorescence polarization; 20S core pre-blocked with epoxomicin | inhibition, % at 20 µM | actives 0.59% (n = 360,000);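 active means inhibition at 20 µM, scaled to each plate's controls, above about 33%, limit read from the data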
TPT1 inh – C. albicans TPT1 enzyme inhibition. recombinant caTPT1, FP RNA substrate dephosphorylation. inhibition, % at 5 µM. actives 0.81% (n = 300,000);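 active means inhibition above the mean of all tested compounds plus 3 SD, set per screening campaign, cut at about 24% in these data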;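 further: plate controls were DMSO alone for no effect and ferristatin control at 100 nM for full effect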
SENP1 FRET inh – blocks the human SENP1 SUMO protease catalytic domain; actives 0.21% (n = 360,000); inhibition, % at 10 µM; recombinant SENP1 catalytic domain, CyPet-SUMO1-YPet FRET cleavage; Q9P0U3;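 active means inhibition at least 30% at 10 µM, raw YFP signal under a set limit, fluorescence ratio 0.5 to 1.5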;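 further: 0% = enzyme with DMSO and 100% = no enzyme wells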
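Test system: human SENP1 catalytic domain; medium: Tris pH 8 buffer plus EDTA, NaCl, BME, BSA, NP40, catalase; incubation: 50 min reaction at room temperature; technique: FRET, CFP and YFP emission; controls: no-enzyme low control and enzyme-plus-DMSO high control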
caTPT1 confirm – TPT1 (C. albicans) inhibition, confirmation. shares compounds with TPT1 inh. recombinant caTPT1, fluorescence polarization, RNase T1 coupled. inhibition, % at 5 µM. actives 74% (n = 2,400). AID 2149;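 active means inhibition above the primary screen limit, the mean inhibition of all tested compounds plus 3 SD, cut at about 25% in these data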
RNase T1 counter – blocks Aspergillus oryzae RNase T1, a TPT1 counter-screen; inhibition, % at 5 µM; shares compounds with TPT1 inh; RNase T1 cleavage, fluorescence polarization, 1536-well; actives 83% (n = 2,400);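 active means inhibition above the solvent-only control well mean plus 3 SD, limit set per screening run, cut at about 23% in these data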;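 further: plate controls were DMSO wells with enzyme for no effect and wells without RNase T1 for full effect; inhibitors block cleavage so intact labeled substrate keeps polarization high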
ATG4B conf – confirmation of human ATG4B inhibitors | ATG4B protease fluorescent substrate cleavage assay | AID 504757 | actives 92% (n = 320) | inhibition, % at 8.33 µM | shares compounds with ATG4B inh; in the data active means inhibition above about 39%
PLA2 ctr – PLA2 (human) inhibition in ATG4B counter-screen; shares compounds with ATG4B inh; purified PLA2, NBD-C6-HPC fluorescence, 45 min; inhibition, % at 8.33 µM; actives 66% (n = 1,600); AID 588402; in the data active means inhibition above about 50%
Rpn11 confirm – confirmation of human proteasome Rpn11 inhibitors; shares compounds with Rpn11 block; purified human 26S proteasome, Ub4-pepOG fluorescence polarization; proteasome pretreated with epoxomicin; inhibition, % at 20 µM; actives 29% (n = 1,900); AID 602318
MMP-2 counter-1 – blocks human MMP-2, flagging nonselective RPN11 hits. actives 4% (n = 1,900). inhibition, % at 20 µM. recombinant MMP-2, FRET peptide cleavage fluorescence. shares compounds with Rpn11 block. AID 602330;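 further: human MMP-2 activated beforehand with APMA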
Thrombin inh – counter-screen for RPN11 inhibitors: inhibition of bovine thrombin | shares compounds with Rpn11 block | bovine thrombin cleavage of Ub4-pepOG, fluorescence polarization | inhibition, % at 20 µM | actives 13% (n = 1,900) | AID 602333;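 active means mean inhibition at least 40% at 20 µM, or signal 3 deviations below plate average, so some actives read negative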;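 further: plate controls were thrombin with DMSO for no effect and buffer wells lacking thrombin for full effect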
Target sequence (P00735 whole entry, looked up): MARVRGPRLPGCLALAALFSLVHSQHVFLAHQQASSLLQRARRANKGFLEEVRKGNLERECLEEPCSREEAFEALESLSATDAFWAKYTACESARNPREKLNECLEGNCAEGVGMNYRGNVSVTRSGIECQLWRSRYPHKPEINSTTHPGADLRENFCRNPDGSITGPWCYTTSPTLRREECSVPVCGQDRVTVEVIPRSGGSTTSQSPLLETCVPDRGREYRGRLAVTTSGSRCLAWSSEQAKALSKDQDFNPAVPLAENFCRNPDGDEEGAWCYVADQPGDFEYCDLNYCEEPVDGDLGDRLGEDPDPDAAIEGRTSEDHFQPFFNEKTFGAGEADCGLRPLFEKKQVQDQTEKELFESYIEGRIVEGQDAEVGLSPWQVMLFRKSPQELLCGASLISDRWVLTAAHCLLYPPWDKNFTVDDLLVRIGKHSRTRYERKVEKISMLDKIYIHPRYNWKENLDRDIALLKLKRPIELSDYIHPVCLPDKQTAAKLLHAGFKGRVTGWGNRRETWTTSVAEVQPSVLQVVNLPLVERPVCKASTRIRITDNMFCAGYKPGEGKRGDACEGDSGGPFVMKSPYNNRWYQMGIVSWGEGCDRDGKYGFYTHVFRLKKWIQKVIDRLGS
CSN5 deneddyl – Csn5 (human) deneddylation inhibition, single-concentration validation; inhibition, % at 16.6 µM; shares compounds with CSN inh; actives 62% (n = 540); Csn5 deneddylation of SCF-Nedd8OG, fluorescence polarization, 90 min; in the data active means inhibition above about 50%;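 further: 0% = DMSO with enzyme and 100% = no enzyme wells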
MMP-2 counter-2 – MMP-2 (human) inhibition, counter-screen for CSN hits | shares compounds with CSN inh | recombinant MMP-2, FRET substrate fluorescence, 60 min | inhibition, % at 16.6 µM | actives 33% (n = 540) | AID 720655;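 active means corrected plate-normalized z-score of 5 or more, or -5 or less, or inhibition of 15% or more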;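 further: plate controls were DMSO wells with enzyme for no effect and buffer wells lacking MMP-2 for full effect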
Thrombin counter – blocks bovine thrombin in a CSN deneddylation counter-screen | actives 49% (n = 540) | bovine thrombin cleavage of Ub4-pepOG, fluorescence polarization | shares compounds with CSN inh | inhibition, % at 16.6 µM | AID 720656;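 active means inhibition at or above a set limit, with a fluorescence interference ratio between 0.5 and a set maximum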
* marks the source's active call; other numbers are inactive results; / = not tested or not shown; + = active, no number. A selection: hits, their analogues and other compounds. The true share with any hit is near 2%. Unless noted, no stated cut-off is given here; in the data, active means inhibition above about 40%; inactive means the rest.

SMILES	CSN inh	ATG4B inh	HNF4A DNA FP	Rpn11 block	TPT1 inh	SENP1 FRET inh	caTPT1 confirm	RNase T1 counter	CSN5 deneddyl	MMP-2 counter-2	Thrombin counter	others
COc1ccccc1-c1cnc(C(O)c2ccc(Cl)cc2)[nH]1 (stereo not given)	2	/	3	0	/	1	/	/	/	/	/
CCn1c(CCNC(=O)c2ccc(C)cc2)n[nH]c1=S	1	4	0	0	-1	3	/	/	/	/	/
O=C(CCCN1C(=O)/C(=C\c2ccco2)SC1=S)Nc1ccc(O)cc1C(=O)O	48*	34	-39	40*	27*	1	10	18	66*	24*	23*	Rpn11 confirm=8;MMP-2 counter-1=27;Thrombin inh=-3
Cc1cc(/C=C2\SC(=S)NC2=O)c(C)n1-c1ccc(O)cc1	60*	16	99*	/	95*	-36	108*	119*	50*	28*	50*
Cc1nnc(-c2ccccc2)c(=O)n1/N=C/c1c(O)ccc2ccccc12	50*	-6	19	/	159*	7	79*	84*	109*	-4	30*
O=C(CCCCn1c(=O)[nH]c2ccccc2c1=O)N1CCN(c2cccc(C(F)(F)F)c2)CC1	3	-26	0	5	-6	1	/	/	/	/	/
CCCS(=O)(=O)NC(=O)C1(C)CCCN(C(=O)/C=C/c2ccccc2)C1 (stereo not given)	4	/	1	4	/	2	/	/	/	/	/
Cc1cc(C(=O)OCC(=O)Nc2c(Cl)cccc2Cl)c(C)o1	11	8	2	2	/	-1	/	/	/	/	/
CCS(=O)(=O)c1nn2c(N)c(/C=C3/C=CC(=O)C(OC)=C3)c(=O)nc2s1	44*	14	31	/	35*	-24	86*	92*	55*	5	52*
COc1ccc(/C=C2\SC(=Nc3ccccc3Cl)NC2=O)c(OC)c1	1	/	5	4	/	-5	/	/	/	/	/
CC1Cc2cc(S(=O)(=O)NCCC(=O)N(C)Cc3ccccc3)ccc2N1C(=O)C1CC1 (stereo not given)	-5	-16	5	2	-7	3	/	/	/	/	/
Cc1nc(N2CCOCC2)nc(N2CCCCC2)c1[N+](=O)[O-]	-10	9	0	-9	0	2	/	/	/	/	/
O=C(CN1C(=O)/C(=C/c2ccco2)SC1=S)Nc1ccc(C(=O)O)c(O)c1	61*	62*	-14	91*	28*	-17	9	18	54*	18*	30*	ATG4B conf=57*;PLA2 ctr=20;Rpn11 confirm=43*;MMP-2 counter-1=35;Thrombin inh=2
O=[N+]([O-])c1ccc(N2N=C(c3ccco3)CC2c2ccccc2)cc1 (stereo not given)	42*	-2	50*	/	135*	-18	107*	108*	83*	-3	36*
COc1ccc(OC(C)C(=O)NC2CC(C)(C)NC(C)(C)C2)cc1 (stereo not given)	3	-9	-1	6	1	0	/	/	/	/	/
COc1ccc([C@H]2C[C@H](n3cc(COC(=O)c4ccccc4)nn3)[C@@H](O)CN2Cc2cccs2)cc1	4	/	0	9	/	-1	/	/	/	/	/
Cc1nc(SCc2nc3ccc(Cl)cc3[nH]2)c2oc3ccccc3c2n1	2	-16	6	32	/	-18	/	/	/	/	/
Cc1ccccc1OCC(=O)Nc1ccc(S(=O)(=O)Nc2ccccn2)cc1	-14	-7	1	-9	7	2	/	/	/	/	/
CCC1C/C(=C\c2cc(OC)c(OC)cc2OC)C(=O)/C(=C/c2cc(OC)c(OC)cc2OC)C1 (stereo not given)	35*	-17	71*	102*	64*	-25	88*	97*	64*	-10	48*
Brc1ccc(Br)c2cnccc12	-4	-2	0	-2	/	-1	/	/	/	/	/
CN(C)S(=O)(=O)c1ccc2c(c1)/C(=C/c1cc3c([nH]1)CCCC3)C(=O)N2	54*	0	96	/	153*	-30	155*	145*	75*	-11	37
c1ccc(CN2CCC3CC2c2cc(N4CCOCC4)ccc23)cc1 (stereo not given)	1	4	-2	-3	/	1	/	/	/	/	/
O=C(O)CCCCCN1C(=O)/C(=C\c2ccc(-c3ccc(Cl)cc3)o2)SC1=S	61*	7	101	/	27*	-32	65*	81*	74*	16*	25*
Cn1cccc1/C=C1\CC(C(C)(C)C)C/C(=C\c2cccn2C)C1=O (stereo not given)	97*	25	140	/	176*	-25	162*	149*	93*	-34*	45
Cc1cc(/C=C2\SC(=S)NC2=O)c(C)n1-c1ccccc1	40*	23	75*	109*	73*	-43	69*	83*	61*	23*	31*	Rpn11 confirm=77*;MMP-2 counter-1=28;Thrombin inh=60*
